Results from ChEMBL document CHEMBL1121608, “Modification of the 5' position of purine nucleosides. 2. Synthesis and some cardiovascular properties of adenosine-5'-(N-substituted)carboxamides” (J Med Chem, 1980).

Columns and labels:
[1] = Lethal dose in mice after intraperitoneal administration; format: toxicity, organism-based; conditions: mouse, in vivo, ip
In short: (§1)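 Male and female mice, three per dose group, were given the compound by the stated route in increments of 0.5 log doses. The LD50 was estimated as an approximate value.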

Canis familiaris [2] = test: Tested for the percent increase in coronary sinus partial pressure of oxygen (PO2) in open chest anesthetized dog at intravenous dosage of 1.00 mg/kg; format: functional, Canis lupus familiaris
Canis familiaris [3] = test: Total time in minutes elapsed from the initiation of the change until return to the pretest value of heart rate in coronary sinus of anesthetized dog at intravenous dosage of 0.01 mg/kg; format: functional, Canis lupus familiaris
Canis familiaris [4] = test: Total time in minutes elapsed from the initiation of the change until return to the pretest value of oxygen partial pressure in coronary sinus of anesthetized dog at intravenous dosage of 1 mg/kg; format: functional, Canis lupus familiaris
In short: (§2)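 Open-chest anesthetized dogs given compound by intravenous injection. Coronary sinus PO2 was monitored, and duration was the total time in minutes from the onset of the change until return to the pretest value.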

Canis familiaris [5] = test: Total time in minutes elapsed from the initiation of the change until return to the pretest value of oxygen partial pressure in coronary sinus of anesthetized dog at intravenous dosage of 0.10 mg/kg; format: functional, Canis lupus familiaris; conditions: dose 0.1 mg/kg
Canis familiaris [6] = test: Total time in minutes elapsed from the initiation of the change until return to the pretest value of heart rate in coronary sinus of anesthetized dog at intravenous dosage of 1 mg/kg; format: functional, Canis lupus familiaris
Canis familiaris [7] = test: Tested for the percent increase in aortic blood pressure (BP) in open chest anesthetized dog at intravenous dosage of 0.01 mg/kg; format: functional, Canis lupus familiaris, Artery
In short: (§3)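 Open-chest anesthetized dogs, compound given iv at the stated dose. Aortic blood pressure is reported as the change from the control (pre-dose) value. Other set-up follows the group's earlier cardiovascular protocol.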

Canis familiaris [8] = test: Tested for the percent increase in aortic blood pressure (BP) in open chest anesthetized dog at intravenous dosage of 1.00 mg/kg; format: functional, Canis lupus familiaris, Artery; in short: as §3
Canis familiaris [9] = test: Total time in minutes elapsed from the initiation of the change until return to the pretest value of blood pressure in coronary sinus of anesthetized dog at intravenous dosage of 1 mg/kg; format: functional, Canis lupus familiaris
[10] = Lethal dose in mice after peroral administration; format: toxicity, organism-based; conditions: mouse, in vivo, po; in short: as §1
Canis familiaris [11] = test: Total time in minutes elapsed from the initiation of the change until return to the pretest value of blood pressure in coronary sinus of anesthetized dog at intravenous dosage of 0.1 mg/kg; format: functional, Canis lupus familiaris
Mus musculus [12] = test: Tested for the lethal dose in mice after administration perorally; format: functional; conditions: po; in short: as §1
Canis familiaris [13] = test: tested for the percent increase in aortic blood pressure (BP) in open chest anesthetized dog at intravenous dosage of 1 mg/kg; format: functional, Canis lupus familiaris, Artery
In short: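 Open-chest anesthetized dogs received intravenous doses. Aortic blood pressure was recorded as the change from control.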

Mus musculus [14] = test: Tested for the lethal dose in mice after administration intraperitoneally; format: functional; conditions: ip; in short: as §1
Canis familiaris [15] = test: tested for percent increase in coronary sinus partial pressure of oxygen (PO2) in open chest anesthetized dog at intravenous dosage of 1 mg/kg; format: functional, Canis lupus familiaris
Canis familiaris [16] = test: tested for the percent increase in heart rate (HR) in open chest anesthetized dog at intravenous dosage of 1 mg/kg; format: functional, Canis lupus familiaris
Canis familiaris [17] = test: Total time in minutes elapsed from the initiation of the change until return to the pretest value of blood pressure in coronary sinus of anesthetized dog at intravenous dosage of 0.01 mg/kg; format: functional, Canis lupus familiaris
Canis familiaris [18] = test: Total time in minutes elapsed from the initiation of the change until return to the pretest value of oxygen partial pressure in coronary sinus of anesthetized dog at intravenous dosage of 0.01 mg/kg; format: functional, Canis lupus familiaris
Canis familiaris [19] = test: Total time in minutes elapsed from the initiation of the change until return to the pretest value of heart rate in coronary sinus of anesthetized dog at intravenous dosage of 0.001 mg/kg; format: functional, Canis lupus familiaris
Canis familiaris [20] = test: Tested for percent increase in coronary sinus partial pressure of oxygen (PO2) in open chest anesthetized dog at intravenous dosage of 0.01 mg/kg; format: functional, Canis lupus familiaris
Canis familiaris [21] = test: Tested for percent increase in coronary sinus partial pressure of oxygen (PO2) in open chest anesthetized dog at intravenous dosage of 1.00 mg/kg; format: functional, Canis lupus familiaris
Canis familiaris [22] = test: Total time in minutes elapsed from the initiation of the change until return to the pretest value of blood pressure in coronary sinus of anesthetized dog at intravenous dosage of 1.00 mg/kg; format: functional, Canis lupus familiaris
Canis familiaris [23] = test: Total time in minutes elapsed from the initiation of the change until return to the pretest value of oxygen partial pressure in coronary sinus of anesthetized dog at intravenous dosage of 0.1 mg/kg; format: functional, Canis lupus familiaris
Canis familiaris [24] = test: Tested for the percent increase in coronary sinus partial pressure of oxygen (PO2) in open chest anesthetized dog at intravenous dosage of 0.10 mg/kg; format: functional, Canis lupus familiaris; conditions: dose 0.1 mg/kg
Canis familiaris [25] = test: Total time in minutes elapsed from the initiation of the change until return to the pretest value of blood pressure in coronary sinus of anesthetized dog at intravenous dosage of 10 mg/kg; format: functional, Canis lupus familiaris
Canis familiaris [26] = test: Total time in minutes elapsed from the initiation of the change until return to the pretest value of heart rate in coronary sinus of anesthetized dog at intravenous dosage of 10 mg/kg; format: functional, Canis lupus familiaris
Canis familiaris [27] = test: Total time in minutes elapsed from the initiation of the change until return to the pretest value of oxygen partial pressure in coronary sinus of anesthetized dog at intravenous dosage of 10 mg/kg; format: functional, Canis lupus familiaris; in short: as §2
Canis familiaris [28] = test: Tested for the percent increase in coronary sinus partial pressure of oxygen (PO2) in open chest anesthetized dog at intravenous dosage of 10.00 mg/kg; format: functional, Canis lupus familiaris
Canis familiaris [29] = test: Tested for the percent increase in aortic blood pressure (BP) in open chest anesthetized dog at intravenous dosage of 10.00 mg/kg; format: functional, Canis lupus familiaris, Artery; in short: as §3
Canis familiaris [30] = test: Tested for percent increase in coronary sinus partial pressure of oxygen (PO2) in open chest anesthetized dog at intravenous dosage of 2.00 mg/kg; format: functional, Canis lupus familiaris
Canis familiaris [31] = test: Total time in minutes elapsed from the initiation of the change until return to the pretest value of heart rate in coronary sinus of anesthetized dog at intravenous dosage of 2 mg/kg; format: functional, Canis lupus familiaris
Canis familiaris [32] = test: Total time in minutes elapsed from the initiation of the change until return to the pretest value of blood pressure in coronary sinus of anesthetized dog at intravenous dosage of 2 mg/kg; format: functional, Canis lupus familiaris
Canis familiaris [33] = test: Total time in minutes elapsed from the initiation of the change until return to the pretest value of oxygen partial pressure in coronary sinus of anesthetized dog at intravenous dosage of 2 mg/kg; format: functional, Canis lupus familiaris; in short: as §2
Canis familiaris [34] = test: Tested for the percent increase in aortic blood pressure (BP) in open chest anesthetized dog at intravenous dosage of 2.00 mg/kg; format: functional, Canis lupus familiaris, Artery; in short: as §3

CCOCCNC(=O)[C@H]1OC(n2cnc3c(N)ncnc32)[C@H](O)[C@@H]1O (some centres not stated)
LD50 [1]: 50 mg/kg
PO2 (Canis familiaris [2]): 135%
Duration (Canis familiaris [3]): 0 min
Duration (Canis familiaris [4]): 120 min
Duration (Canis familiaris [5]): 6 min
Duration (Canis familiaris [6]): 120 min
BP (Canis familiaris [7]): 8%
BP (Canis familiaris [8]): 15%
Duration (Canis familiaris [9]): 120 min
LD50 [10]: > 1000 mg/kg
Duration (Canis familiaris [11]): 1 min

Nc1ncnc2c1ncn2C1O[C@H](C(=O)NCc2ccccc2)[C@@H](O)[C@H]1O (some centres not stated)
Duration (Canis familiaris [4]): 60 min
LD50 (Mus musculus [12]): > 1000 mg/kg
Duration (Canis familiaris [6]): 24 min
BP (Canis familiaris [13]): 5 mmHg
LD50 (Mus musculus [14]): 200 mg/kg
PO2 (Canis familiaris [15]): 48%
Duration (Canis familiaris [9]): 60 min
HR (Canis familiaris [16]): 13%

Nc1c2ncn(C3O[C@H](C(=O)NC4CC4)[C@@H](O)[C@H]3O)c2nc[n+]1[O-] (some centres not stated)
Duration (Canis familiaris [17]): 60 min
Duration (Canis familiaris [18]): 75 min
Duration (Canis familiaris [19]): 60 min
BP (Canis familiaris [7]): 15%
PO2 (Canis familiaris [20]): 66%

CN(C)C(=O)[C@H]1OC(n2cnc3c(N)ncnc32)[C@H](O)[C@@H]1O (some centres not stated)
PO2 (Canis familiaris [21]): 0%
LD50 [1]: 50 mg/kg
Duration (Canis familiaris [4]): 0 min
Duration (Canis familiaris [6]): 0 min
BP (Canis familiaris [8]): 0%
Duration (Canis familiaris [22]): 0 min
LD50 [10]: 1000 mg/kg

CNC(=O)[C@H]1O[C@@H](n2cnc3c(N)ncnc32)[C@H](O)[C@@H]1O
Duration (Canis familiaris [17]): 60 min
LD50 [1]: 5 mg/kg
Duration (Canis familiaris [3]): 240 min
Duration (Canis familiaris [18]): 14 min
Duration (Canis familiaris [23]): 240 min
PO2 (Canis familiaris [24]): 215%
PO2 (Canis familiaris [20]): 105%
LD50 [10]: 20 mg/kg
Duration (Canis familiaris [11]): 240 min

CCN(CC)CCNC(=O)[C@H]1OC(n2cnc3c(N)ncnc32)[C@H](O)[C@@H]1O (some centres not stated)
PO2 (Canis familiaris [21]): 57%
LD50 [1]: 50 mg/kg
Duration (Canis familiaris [4]): 6 min
Duration (Canis familiaris [25]): 22 min
Duration (Canis familiaris [6]): 0 min
Duration (Canis familiaris [26]): 60 min
Duration (Canis familiaris [27]): 60 min
PO2 (Canis familiaris [28]): 25%
BP (Canis familiaris [8]): 0%
BP (Canis familiaris [29]): 7%
Duration (Canis familiaris [9]): 0 min
LD50 [10]: > 1000 mg/kg

Nc1ncnc2c1ncn2[C@@H]1O[C@H](CO)[C@@H](O)[C@H]1O [ADENOSINE]
PO2 (Canis familiaris [30]): 200%
Duration (Canis familiaris [31]): 4 min
Duration (Canis familiaris [32]): 2 min
Duration (Canis familiaris [33]): 2 min
BP (Canis familiaris [34]): 60 mmHg
